In brackets after ≈: the same amount, converted by molar mass. Blank lines part the entries; values can stand above or below the compound they belong to.
What was measured:
Assay type in all cases: functional
Acinetobacter pittii [1] = experiment: Antibacterial activity against Acinetobacter genomosp. 3 isolate 14 by Etest method
Outline: (§1)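 MICs for AG3 clinical isolates were read by Etest following the manufacturer's instructions. Isolates were stored at –80°C in 10% Brucella glycerol broth before testing.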

Acinetobacter pittii [2] = experiment: Antibacterial activity against Acinetobacter genomosp. 3 isolate 56 by Etest method; outline: as §1
Acinetobacter pittii [3] = experiment: Antibacterial activity against Acinetobacter genomosp. 3 isolate 65 by Etest method; outline: as §1
Acinetobacter pittii [4] = experiment: Antibacterial activity against Acinetobacter genomosp. 3 isolate 67 by Etest method; outline: as §1
Acinetobacter pittii [5] = experiment: Antibacterial activity against Acinetobacter genomosp. 3 isolate 20 by Etest method in presence of efflux pump inhibitor PAN
Acinetobacter pittii [6] = experiment: Antibacterial activity against Acinetobacter genomosp. 3 isolate 20 by Etest method in efflux pump inhibitor CCCP
Acinetobacter pittii [7] = experiment: Antibacterial activity against Acinetobacter genomosp. 3 isolate 52 by Etest method in presence of efflux pump inhibitor PAN
Acinetobacter pittii [8] = experiment: Antibacterial activity against Acinetobacter genomosp. 3 isolate 52 by Etest method of efflux pump inhibitor CCCP
Acinetobacter pittii [9] = experiment: Antibacterial activity against Acinetobacter genomosp. 3 isolate 56 by Etest method in presence of cloxacillin; outline: as §1
Acinetobacter pittii [10] = experiment: Antibacterial activity against Acinetobacter genomosp. 3 isolate 56 by Etest method in presence of efflux pump inhibitor PAN
Acinetobacter pittii [11] = experiment: Antibacterial activity against Acinetobacter genomosp. 3 isolate 60 by Etest method in presence of efflux pump inhibitor PAN
Acinetobacter pittii [12] = experiment: Antibacterial activity against Acinetobacter genomosp. 3 isolate 60 by Etest method in presence of efflux pump inhibitor CCCP
Acinetobacter pittii [13] = experiment: Antibacterial activity against Acinetobacter genomosp. 3 isolate 65 by Etest method in presence of efflux pump inhibitor CCCP
Acinetobacter pittii [14] = experiment: Antibacterial activity against Acinetobacter genomosp. 3 isolate 67 by Etest method in presence of efflux pump inhibitor PAN
Acinetobacter pittii [15] = experiment: Antibacterial activity against Acinetobacter genomosp. 3 isolate 67 by Etest method in presence of efflux pump inhibitor CCCP
Acinetobacter pittii [16] = experiment: Antibacterial activity against Acinetobacter genomosp. 3 isolate 69 by Etest method in presence of efflux pump inhibitor PAN
Acinetobacter pittii [17] = experiment: Antibacterial activity against Acinetobacter genomosp. 3 isolate 69 by Etest method in presence of efflux pump inhibitor CCCP
Acinetobacter pittii [18] = experiment: Antibacterial activity against Acinetobacter genomosp. 3 isolate 90 by Etest method in presence of cloxacillin; outline: as §1
Acinetobacter pittii [19] = experiment: Antibacterial activity against Acinetobacter genomosp. 3 isolate 90 by Etest method in presence of efflux pump inhibitor CCCP
Acinetobacter pittii [20] = experiment: Antibacterial activity against Acinetobacter genomosp. 3 isolate 103 by Etest method in presence of efflux pump inhibitor PAN
Acinetobacter pittii [21] = experiment: Antibacterial activity against Acinetobacter genomosp. 3 isolate 109 by Etest method in presence of cloxacillin; outline: as §1
Acinetobacter pittii [22] = experiment: Antibacterial activity against Acinetobacter genomosp. 3 isolate 109 by Etest method in presence of efflux pump inhibitor PAN
Acinetobacter pittii [23] = experiment: Antibacterial activity against Acinetobacter genomosp. 3 isolate 109 by Etest method in presence of efflux pump inhibitor CCCP
Acinetobacter pittii [24] = experiment: Antibacterial activity against Acinetobacter genomosp. 3 isolate 128 by Etest method in presence of cloxacillin; outline: as §1
Acinetobacter pittii [25] = experiment: Antibacterial activity against Acinetobacter genomosp. 3 isolate 128 by Etest method in presence of efflux pump inhibitor PAN
Acinetobacter pittii [26] = experiment: Antibacterial activity against Acinetobacter genomosp. 3 isolate 128 by Etest method in presence of efflux pump inhibitor CCCP
Acinetobacter pittii [27] = experiment: Antibacterial activity against Acinetobacter genomosp. 3 isolate 195 by Etest method in presence of cloxacillin; outline: as §1
Acinetobacter pittii [28] = experiment: Antibacterial activity against Acinetobacter genomosp. 3 isolate 243 by Etest method in presence of cloxacillin; outline: as §1
Acinetobacter pittii [29] = experiment: Antibacterial activity against Acinetobacter genomosp. 3 isolate 243 by Etest method in presence of efflux pump inhibitor PAN
Acinetobacter pittii [30] = experiment: Antibacterial activity against Acinetobacter genomosp. 3 isolate 243 by Etest method in presence of efflux pump inhibitor CCCP
Escherichia coli [31] = experiment: Antibacterial activity against Escherichia coli DH5alpha by Etest method
Outline: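 E. coli DH5α host strain, grown at 37°C in LB medium. MICs of β-lactams determined by Etest following the manufacturer's instructions.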

Acinetobacter pittii [32] = experiment: Antibacterial activity against Acinetobacter genomosp. 3 isolate 21 by Etest method in presence of cloxacillin and efflux pump inhibitor PAN
Acinetobacter pittii [33] = experiment: Antibacterial activity against Acinetobacter genomosp. 3 isolate 52 by Etest method in presence of cloxacillin and efflux pump inhibitor PAN
Acinetobacter pittii [34] = experiment: Antibacterial activity against Acinetobacter genomosp. 3 isolate 65 by Etest method in presence of cloxacillin and efflux pump inhibitor CCCP
Acinetobacter pittii [35] = experiment: Antibacterial activity against Acinetobacter genomosp. 3 isolate 67 by Etest method in presence of cloxacillin and efflux pump inhibitor CCCP
Acinetobacter pittii [36] = experiment: Antibacterial activity against Acinetobacter genomosp. 3 isolate 69 by Etest method in presence of cloxacillin and efflux pump inhibitor PAN
Acinetobacter pittii [37] = experiment: Antibacterial activity against Acinetobacter genomosp. 3 isolate 90 by Etest method in presence of cloxacillin and efflux pump inhibitor CCCP
Acinetobacter pittii [38] = experiment: Antibacterial activity against Acinetobacter genomosp. 3 isolate 103 by Etest method in presence of cloxacillin and efflux pump inhibitor CCCP
Acinetobacter pittii [39] = experiment: Antibacterial activity against Acinetobacter genomosp. 3 isolate 14 by Etest method in presence of efflux pump inhibitor PAN
Acinetobacter pittii [40] = experiment: Antibacterial activity against Acinetobacter genomosp. 3 isolate 195 by Etest method in presence of cloxacillin and efflux pump inhibitor PAN
Acinetobacter pittii [41] = experiment: Antibacterial activity against Acinetobacter genomosp. 3 isolate 195 by Etest method in presence of cloxacillin and efflux pump inhibitor CCCP
Acinetobacter pittii [42] = experiment: Antibacterial activity against Acinetobacter genomosp. 3 isolate 243 by Etest method in presence of cloxacillin and efflux pump inhibitor PAN
Acinetobacter pittii [43] = experiment: Antibacterial activity against Acinetobacter genomosp. 3 isolate 243 by Etest method in presence of cloxacillin and efflux pump inhibitor CCCP
Acinetobacter pittii [44] = experiment: Antibacterial activity against Acinetobacter genomosp. 3 isolate 14 by Etest method in presence of cloxacillin and efflux pump inhibitor […]
Acinetobacter pittii [45] = experiment: Antibacterial activity against Acinetobacter genomosp. 3 isolate 109 by Etest method; outline: as §1
Acinetobacter pittii [46] = experiment: Antibacterial activity against Acinetobacter genomosp. 3 isolate 128 by Etest method; outline: as §1
Escherichia coli [47] = experiment: Antibacterial activity against Escherichia coli DH5alpha carrying ampC gene of Acinetobacter genomosp. 3 isolate 14 by Etest method
Outline: (§2)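 E. coli DH5α expressing the AG3 isolate ampC gene, PCR-amplified (high-fidelity system, 28 cycles) and cloned into BamHI/HindIII sites of pBGS18 (kanamycin marker) under the CTX-M-14 β-lactamase promoter. Grown at 37°C in LB, with kanamycin 50 µg/ml when needed. β-Lactam MICs determined by Etest per the manufacturer's instructions.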

Escherichia coli [48] = experiment: Antibacterial activity against Escherichia coli DH5alpha carrying ampC gene of Acinetobacter genomosp. 3 isolate 56 by Etest method; outline: as §2
Escherichia coli [49] = experiment: Antibacterial activity against Escherichia coli DH5alpha carrying ampC gene of Acinetobacter genomosp. 3 isolate 69 by Etest method; outline: as §2

Compound: C[C@@H](O)[C@H]1C(=O)N2C(C(=O)O)=C(S[C@@H]3CN[C@H](C(=O)N(C)C)C3)[C@H](C)[C@H]12 [MEROPENEM]
- MIC (Acinetobacter pittii [1]): 0.5 µg/mL (≈ 1.3 µM)
- MIC (Acinetobacter pittii [2]): 0.38 µg/mL (≈ 0.991 µM)
- MIC (Acinetobacter pittii [3]): 0.5 µg/mL (≈ 1.3 µM)
- MIC (Acinetobacter pittii [4]): 0.5 µg/mL (≈ 1.3 µM)
- MIC (Acinetobacter pittii [5]): 3 µg/mL
- MIC (Acinetobacter pittii [6]): 4 µg/mL (≈ 10.4 µM)
- MIC (Acinetobacter pittii [7]): 0.38 µg/mL
- MIC (Acinetobacter pittii [8]): 0.38 µg/mL (≈ 0.991 µM)
- MIC (Acinetobacter pittii [9]): 0.38 µg/mL
- MIC (Acinetobacter pittii [10]): 0.094 µg/mL
- MIC (Acinetobacter pittii [11]): 0.19 µg/mL
- MIC (Acinetobacter pittii [12]): 0.5 µg/mL
- MIC (Acinetobacter pittii [13]): 0.25 µg/mL
- MIC (Acinetobacter pittii [14]): 0.25 µg/mL
- MIC (Acinetobacter pittii [15]): 0.25 µg/mL
- MIC (Acinetobacter pittii [16]): 0.25 µg/mL
- MIC (Acinetobacter pittii [17]): 0.25 µg/mL
- MIC (Acinetobacter pittii [18]): 1 µg/mL
- MIC (Acinetobacter pittii [19]): 1.5 µg/mL
- MIC (Acinetobacter pittii [20]): 0.75 µg/mL
- MIC (Acinetobacter pittii [21]): 0.25 µg/mL
- MIC (Acinetobacter pittii [22]): 0.25 µg/mL
- MIC (Acinetobacter pittii [23]): 0.25 µg/mL
- MIC (Acinetobacter pittii [24]): 0.25 µg/mL
- MIC (Acinetobacter pittii [25]): 0.125 µg/mL
- MIC (Acinetobacter pittii [26]): 0.19 µg/mL
- MIC (Acinetobacter pittii [27]): 1 µg/mL
- MIC (Acinetobacter pittii [28]): 0.125 µg/mL
- MIC (Acinetobacter pittii [29]): 0.19 µg/mL
- MIC (Acinetobacter pittii [30]): 0.25 µg/mL
- MIC (Escherichia coli [31]): 0.008 µg/mL (≈ 0.0209 µM)
- MIC (Acinetobacter pittii [32]): 0.64 µg/mL
- MIC (Acinetobacter pittii [33]): 0.5 µg/mL
- MIC (Acinetobacter pittii [34]): 0.19 µg/mL
- MIC (Acinetobacter pittii [35]): 0.19 µg/mL
- MIC (Acinetobacter pittii [36]): 0.38 µg/mL
- MIC (Acinetobacter pittii [37]): 0.38 µg/mL
- MIC (Acinetobacter pittii [38]): 1 µg/mL
- MIC (Acinetobacter pittii [39]): 0.25 µg/mL
- MIC (Acinetobacter pittii [40]): 1 µg/mL
- MIC (Acinetobacter pittii [41]): 0.38 µg/mL
- MIC (Acinetobacter pittii [42]): 0.19 µg/mL
- MIC (Acinetobacter pittii [43]): 0.094 µg/mL
- MIC (Acinetobacter pittii [44]): 0.25 µg/mL
- MIC (Acinetobacter pittii [45]): 0.38 µg/mL (≈ 0.991 µM)
- MIC (Acinetobacter pittii [46]): 0.19 µg/mL (≈ 0.495 µM)
- MIC (Escherichia coli [47]): 0.023 µg/mL (≈ 0.06 µM)
- MIC (Escherichia coli [48]): 0.023 µg/mL (≈ 0.06 µM)
- MIC (Escherichia coli [49]): 0.023 µg/mL (≈ 0.06 µM)

- MIC (Acinetobacter pittii [1]): > 256 µg/mL
- MIC (Acinetobacter pittii [2]): > 256 µg/mL
- MIC (Acinetobacter pittii [3]): > 256 µg/mL
- MIC (Acinetobacter pittii [4]): > 256 µg/mL
- MIC (Acinetobacter pittii [5]): > 256 µg/mL
- MIC (Acinetobacter pittii [6]): > 256 µg/mL
- MIC (Acinetobacter pittii [7]): > 256 µg/mL
- MIC (Acinetobacter pittii [8]): > 256 µg/mL
- MIC (Acinetobacter pittii [9]): > 256 µg/mL
- MIC (Acinetobacter pittii [10]): > 256 µg/mL
- MIC (Acinetobacter pittii [11]): > 256 µg/mL
- MIC (Acinetobacter pittii [12]): > 256 µg/mL
- MIC (Acinetobacter pittii [13]): 128 µg/mL
- MIC (Acinetobacter pittii [14]): > 256 µg/mL
- MIC (Acinetobacter pittii [15]): 192 µg/mL
- MIC (Acinetobacter pittii [16]): > 256 µg/mL
- MIC (Acinetobacter pittii [17]): > 256 µg/mL
- MIC (Acinetobacter pittii [18]): 192 µg/mL
- MIC (Acinetobacter pittii [19]): > 256 µg/mL
- MIC (Acinetobacter pittii [20]): > 256 µg/mL
- MIC (Acinetobacter pittii [21]): 128 µg/mL
- MIC (Acinetobacter pittii [22]): > 256 µg/mL
- MIC (Acinetobacter pittii [23]): > 256 µg/mL
- MIC (Acinetobacter pittii [24]): 48 µg/mL
- MIC (Acinetobacter pittii [25]): > 256 µg/mL
- MIC (Acinetobacter pittii [26]): > 256 µg/mL
- MIC (Acinetobacter pittii [27]): > 256 µg/mL
- MIC (Acinetobacter pittii [28]): 192 µg/mL
- MIC (Acinetobacter pittii [29]): > 256 µg/mL
- MIC (Acinetobacter pittii [30]): > 256 µg/mL
- MIC (Escherichia coli [31]): 3 µg/mL (≈ 7.57 µM)
- MIC (Acinetobacter pittii [32]): 192 µg/mL
- MIC (Acinetobacter pittii [33]): > 256 µg/mL
- MIC (Acinetobacter pittii [34]): 24 µg/mL
- MIC (Acinetobacter pittii [35]): 24 µg/mL
- MIC (Acinetobacter pittii [36]): > 256 µg/mL
- MIC (Acinetobacter pittii [37]): 24 µg/mL
- MIC (Acinetobacter pittii [38]): 24 µg/mL
- MIC (Acinetobacter pittii [39]): > 256 µg/mL
- MIC (Acinetobacter pittii [40]): > 256 µg/mL
- MIC (Acinetobacter pittii [41]): 96 µg/mL
- MIC (Acinetobacter pittii [42]): 192 µg/mL
- MIC (Acinetobacter pittii [43]): 12 µg/mL
- MIC (Acinetobacter pittii [44]): 24 µg/mL
- MIC (Acinetobacter pittii [45]): > 256 µg/mL
- MIC (Acinetobacter pittii [46]): > 256 µg/mL
- MIC (Escherichia coli [47]): > 256 µg/mL
- MIC (Escherichia coli [48]): > 256 µg/mL
- MIC (Escherichia coli [49]): > 256 µg/mL
Compound: CC(=O)OCC1=C(C(=O)O)N2C(=O)[C@@H](NC(=O)Cc3cccs3)[C@H]2SC1 [CEPHALOTHIN]

— ChEMBL document CHEMBL1649124, “Genetic variability among ampC genes from acinetobacter genomic species 3” (Antimicrob Agents Chemother, 2009)
